RAM inhibit = inhibitors of the yeast RAM network, primary screen, dse1pr::URA3 reporter, 5-FOA selection; S. cerevisiae dse1pr::URA3 reporter, 5-FOA growth OD615, 2 d; analog-sensitive cbk1-as2 kinase mutant strain; actives 1.8% (n = 190,000); inhibition, % at 50 µM;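 active = inhibition above a set limit, 3 SD over mean compound inhibition, cut at about 8.4% in these data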;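 note: inhibition rescues growth on 5-FOA so higher OD means more RAM inhibition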
Yeast lifespan up = compounds extending yeast replicative lifespan, primary screen, S. cerevisiae, OD615 | actives 0.68% (n = 130,000) | inhibition of the nicotinamide effect, % at 10 µM | S. cerevisiae growth with nicotinamide; deaD strain in restrictive glucose medium | AID 775, 2007;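 active = inhibition above a set limit, placed 3 SD over the median of all compounds, cut at about 26% in these data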
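Test system – modified budding yeast, DeaD strain · Compound – single dose 10 µM compound, 0.25% DMSO · Times – culture preincubation 4 h, compound exposure 48 h, both 30 °C · Detection – optical density (absorbance) at 615 nm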
SDO1 yeast rescue = growth rescue of sdo1-depleted yeast, primary screen, S. cerevisiae, bone marrow failure model. S. cerevisiae sdo1-depleted JHY4D growth rescue, OD600 30 h; stronger effect = higher value; pdr5 snq2 efflux-pump mutant strain. z-score at 10 µM. actives 0.21% (n = 140,000);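 active = z-score above 3 at both the 24 hr and the 30 hr optical density reads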
Yeast growth inh = growth inhibitors of yeast BB579 in restrictive medium, primary screen, yeast lifespan-shortening project, S. cerevisiae; OD615, 48 h; inhibition, % at 10 µM; actives 0.51% (n = 140,000); AID 804, 2007;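 active = inhibition above a set limit, 3 SD over the mean compound inhibition, cut at about 44% in these data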
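Assay system – yeast BB579 (DeaD) · Dosing – single compound dose of 10 µM, 0.25% DMSO final · Detection – OD615 turbidity measurement · Buffer or medium – CSMM-D restrictive synthetic medium containing dextrose (glucose) · Benchmarks – positive control amphotericin B 10 µg/mL · Incubation – 48 h exposure, 30 °C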
RAM efflux-def = 5-FOA growth of efflux-deficient control yeast, dose response, counter-screen for RAM network inhibitor project, S. cerevisiae, OD615; 1,200 tested, under 10 active; S. cerevisiae efflux-deficient reporter strain, 5-FOA growth OD615, 2 days; max inhibition, %; shares compounds with RAM inhibit; AID 1305, 2008; call rule not given here
Each line names hits and unclear results; the compound was inactive in the other large screens (follow-up assays come after a bar, where shown). The list is not random: actives were taken first. Their share in the collection is about 2.7%.

COc1ccc(C(=O)Nc2cc(OC)c(Cl)cc2OC)cc1	RAM inhibit 11 (no result: Yeast lifespan up, SDO1 yeast rescue, Yeast growth inh) | RAM efflux-def inactive
CCn1ncc(Br)c1C(=O)Nc1cc(C)cc(C)c1	none
Cc1cc(C(=O)Nc2cccc(/C=C/C(=O)O)c2)c(C)o1	none
CCCCSc1nc(SCC(=O)NCc2ccco2)c2c3c(sc2n1)COC(C)(CC)C3 (stereo not drawn)	RAM inhibit 14 | RAM efflux-def inactive
Cc1ccn2c(NC(C)(C)C)c(-c3cccs3)nc2c1	none (no result: Yeast lifespan up, SDO1 yeast rescue, Yeast growth inh)
COc1ccccc1/C=C/C(=O)c1ccc(Cl)cc1	none
C=CCn1c(SCC(=O)NC(=O)c2cccc([N+](=O)[O-])c2)nnc1-c1ccccc1F	none
CCOCCCNC(=O)c1ccc(NC(C)=O)cc1	none
COc1nc(-c2ccccc2)ccc1-c1noc(COc2ccccc2)n1	RAM inhibit 13 | RAM efflux-def inactive
O=C(CSc1nnc(-c2cccc(S(=O)(=O)N3CCCCC3)c2)o1)NCCC1=CCCCC1	RAM inhibit 12 | RAM efflux-def inactive
CCCOc1ccc(-c2nc(OCC)c3ccccc3n2)cc1	RAM inhibit 13 | RAM efflux-def inactive
CCOC(=O)c1ccc(COC(=O)c2ccc3c(c2)-c2ccccc2C3=O)cc1	RAM inhibit 12 | RAM efflux-def inactive
CC(C)CCNCC(O)CON=C1c2ccccc2-c2ccccc21 (stereo not drawn)	none (no result: Yeast lifespan up, SDO1 yeast rescue, Yeast growth inh)
COc1ccccc1-c1cc(C(F)(F)F)nc(N2CCN(c3ccccc3)CC2)n1	RAM inhibit 13 | RAM efflux-def inactive
COc1ccc(OC)c(-c2cc(C(=O)NCc3ccc(Cl)cc3)no2)c1	none (no result: Yeast lifespan up, SDO1 yeast rescue, Yeast growth inh)
COC(=O)c1ccc(OC)c(CSc2nnc(-c3ccc(C(C)(C)C)cc3)o2)c1	RAM inhibit 14 | RAM efflux-def inactive
COc1ccc(/C=C/C(=O)Nc2cc(S(=O)(=O)N3CCCCC3)ccc2N2CCCCC2)cc1OC	RAM inhibit 12 | RAM efflux-def inactive
Cc1cc2n(n1)C(c1sccc1C)Nc1ccccc1-2 (stereo not drawn)	none
CCC(C)N1C(=O)/C(=C/c2c(NCCCOC(C)C)nc3c(C)cccn3c2=O)SC1=S (stereo not drawn)	RAM inhibit 18 | RAM efflux-def inactive
C/C(=N\NS(=O)(=O)c1ccccc1)c1cc(Cl)cc(Cl)c1O	none (no result: Yeast lifespan up, SDO1 yeast rescue, Yeast growth inh)
N#C/C(=C\C1=C(N2CCOCC2)C(=C/c2cccc([N+](=O)[O-])c2)/CC1)C(=O)Nc1ccccc1F	RAM inhibit 11 | RAM efflux-def inactive
COc1ccc(-c2ccc(-c3noc(-c4ccccc4)n3)c(OC)n2)cc1	RAM inhibit 13 | RAM efflux-def inactive
CC(/C=C/C(=O)c1ccc(C)cc1)=C\c1ccccc1	none
N#Cc1nc(COc2ccccc2)oc1N1CCN(c2cccc(Cl)c2)CC1	RAM inhibit 12 | RAM efflux-def inactive
COc1ccccc1/C=C(/C(=O)OCC(=O)Nc1ccccc1C(C)C)c1ccccc1	RAM inhibit 12 | RAM efflux-def inactive
COc1cccc(N/C(SCc2ccccc2C)=C(/C#N)C(=O)NCc2cccs2)c1	RAM inhibit 20 | RAM efflux-def inactive
N#Cc1nc(COc2cccc(Cl)c2)oc1N1CCN(c2ccccc2)CC1	RAM inhibit 16 | RAM efflux-def inactive
O=C(CSc1ccc(Cl)cc1)NC1CCCC1	none
CCn1cc(C(=O)OCC(=O)NCc2ccccc2Cl)c(=O)c2ccc(C)nc21	none (no result: Yeast lifespan up, SDO1 yeast rescue, Yeast growth inh)
Cc1cc(Br)ccc1SCC(=O)OCC(=O)NC1CCCC1	RAM inhibit 17 (no result: Yeast lifespan up, SDO1 yeast rescue, Yeast growth inh) | RAM efflux-def inactive
CN(Cc1ccccc1)C(=O)c1ccco1	none (no result: Yeast lifespan up, SDO1 yeast rescue, Yeast growth inh)
N#Cc1c(C(F)(F)F)cc(-c2ccc(F)cc2)nc1SCC(=O)O	none (no result: Yeast lifespan up, SDO1 yeast rescue, Yeast growth inh)
CCOc1ccc2nc3c(cc2c1)CN(CCOC)C(=NCCOC)S3	RAM inhibit 14 | RAM efflux-def inactive
COc1ccc(NC(=O)C(=S)NC2CCCCC2)cc1	none (no result: Yeast lifespan up, SDO1 yeast rescue, Yeast growth inh)
O=C(CS(=O)(=O)c1ccc2ccccc2c1)N1CCCCCC1	none (no result: Yeast lifespan up, SDO1 yeast rescue, Yeast growth inh)
O=C(NC(=S)Nc1ccc(Oc2ccccc2)cc1)c1ccc(Cl)cc1	RAM inhibit 12 | RAM efflux-def inactive
COc1ccc(C(=O)/C=C/c2ccc(OC)c(COc3ccc(F)cc3)c2)cc1	RAM inhibit 18 | RAM efflux-def inactive
Cc1ccccc1C(=O)NC(=S)Nc1ccc(Oc2ccc(Cl)cc2)cc1	RAM inhibit 13 | RAM efflux-def inactive
Cc1ccc(N2C(=O)CS/C2=C(\C(Cl)=C(Cl)Cl)[N+](=O)[O-])cc1	none
COc1cc(C)ccc1OCCOc1cc(C)ccc1Cl	none
COc1ccc(CC(=O)NC(=S)Nc2ccc(S(N)(=O)=O)cc2)cc1	none
O=C(O)CCCC(=O)Nc1cccc(C(=O)Nc2ccccc2C(=O)O)c1	none (no result: Yeast lifespan up, SDO1 yeast rescue, Yeast growth inh)
C=CCc1cccc2cc(C(=O)N3CCN(c4ccccn4)CC3)c(=O)oc12	none (no result: Yeast lifespan up, SDO1 yeast rescue, Yeast growth inh)
CC(=O)NC(c1ccc(C)cc1)c1cc([N+](=O)[O-])c2cccnc2c1O (stereo not drawn)	none (no result: Yeast lifespan up, SDO1 yeast rescue, Yeast growth inh)
Cc1ccc(N/N=C/c2c(C)c(C#N)c(=O)n(C)c2O)cc1C	RAM inhibit 13 (no result: Yeast lifespan up, SDO1 yeast rescue, Yeast growth inh) | RAM efflux-def inactive
CCCSc1nc(SCC(=O)NCc2ccccc2)c2c3c(sc2n1)COC(C)(CC)C3 (stereo not drawn)	RAM inhibit 12 | RAM efflux-def inactive
COc1cccc(CC2(CO)CCN(CC3=CC[C@H]4C[C@@H]3C4(C)C)CC2)c1	none (no result: Yeast lifespan up, SDO1 yeast rescue, Yeast growth inh)
COc1cccc(N/C(SCc2cccc([N+](=O)[O-])c2)=C(/C#N)C(=O)NCc2cccs2)c1	RAM inhibit 17 | RAM efflux-def inactive
C=CCN(CC=C)S(=O)(=O)c1ccc(NC(=S)NC(=O)Cc2ccc(OC)cc2)cc1	RAM inhibit 19 | RAM efflux-def inactive
COc1ccc(-c2csc(NCc3ccco3)n2)cc1C	RAM inhibit 13 | RAM efflux-def inactive
CC(=O)N1CCC(=NNC(=O)c2cccs2)CC1	none
Cc1ccc(S(=O)(=O)N(CC(=O)Nc2ccccc2C(=O)O)c2cccc(Cl)c2C)cc1	RAM inhibit 14 | RAM efflux-def inactive
Cc1ccc(-c2cc(C(F)F)nc(N3CCC(C)CC3)n2)cc1	RAM inhibit 12 | RAM efflux-def inactive
Cc1cc(C)c(NC(=O)COC(=O)CSc2ccc(Br)cc2C)c(C)c1	none
COCCNC(=O)NC(=O)CSc1nc(C)c(C)c(C)n1	none (no result: Yeast lifespan up, SDO1 yeast rescue, Yeast growth inh)
O=C(NNS(=O)(=O)c1ccc(F)c(Cl)c1)c1cccc(S(=O)(=O)N2CCOCC2)c1	none

Bioassay records (PubChem BioAssay)
